Measurements published in ChEMBL document CHEMBL3421623 (J Med Chem, 2015).

Tests used:
[1] = target: T1, Estrogen receptor (Homo sapiens) (UniProt P03372); experiment: Displacement of fluorescein-labeled ES2 from human recombinant ERalpha receptor at 100000 nM after 2 hrs by fluorescence polarization assay
T1 sequence (whole entry): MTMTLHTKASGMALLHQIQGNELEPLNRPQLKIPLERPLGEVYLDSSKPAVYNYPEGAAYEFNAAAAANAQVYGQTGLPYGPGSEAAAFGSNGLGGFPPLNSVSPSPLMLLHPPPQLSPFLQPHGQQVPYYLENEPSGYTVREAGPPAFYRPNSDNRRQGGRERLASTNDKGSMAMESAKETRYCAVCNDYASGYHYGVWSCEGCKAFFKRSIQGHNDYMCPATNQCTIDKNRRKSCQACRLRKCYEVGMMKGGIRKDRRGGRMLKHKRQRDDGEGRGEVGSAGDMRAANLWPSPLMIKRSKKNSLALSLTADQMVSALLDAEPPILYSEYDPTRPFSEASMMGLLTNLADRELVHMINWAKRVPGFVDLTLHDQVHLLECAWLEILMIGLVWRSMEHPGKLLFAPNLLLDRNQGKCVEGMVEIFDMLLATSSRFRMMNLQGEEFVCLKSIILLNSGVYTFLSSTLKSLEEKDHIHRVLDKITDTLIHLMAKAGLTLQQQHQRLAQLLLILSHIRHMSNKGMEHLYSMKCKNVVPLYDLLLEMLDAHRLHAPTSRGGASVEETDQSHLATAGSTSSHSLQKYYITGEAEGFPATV
Method in brief: (§1)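 Same ES2 fluorescence polarization setup: 9 nM ES2 with 30 nM ER-α or 20 nM ER-β, in phosphate/BGG buffer, 2 h in the dark. Each compound tested at a single 100000 nM and reported as percent ER competition versus vehicle control. Compounds were E/Z isomer mixtures (mostly 1:1). Mean of at least three experiments.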

Estrogen receptor beta [2] = target: T2, Estrogen receptor beta (Homo sapiens, UniProt Q92731); experiment: Displacement of fluorescein-labeled ES2 from human recombinant ERbeta receptor at 100000 nM after 2 hrs by fluorescence polarization assay; method in brief: as §1
T2 sequence (Q92731 whole entry): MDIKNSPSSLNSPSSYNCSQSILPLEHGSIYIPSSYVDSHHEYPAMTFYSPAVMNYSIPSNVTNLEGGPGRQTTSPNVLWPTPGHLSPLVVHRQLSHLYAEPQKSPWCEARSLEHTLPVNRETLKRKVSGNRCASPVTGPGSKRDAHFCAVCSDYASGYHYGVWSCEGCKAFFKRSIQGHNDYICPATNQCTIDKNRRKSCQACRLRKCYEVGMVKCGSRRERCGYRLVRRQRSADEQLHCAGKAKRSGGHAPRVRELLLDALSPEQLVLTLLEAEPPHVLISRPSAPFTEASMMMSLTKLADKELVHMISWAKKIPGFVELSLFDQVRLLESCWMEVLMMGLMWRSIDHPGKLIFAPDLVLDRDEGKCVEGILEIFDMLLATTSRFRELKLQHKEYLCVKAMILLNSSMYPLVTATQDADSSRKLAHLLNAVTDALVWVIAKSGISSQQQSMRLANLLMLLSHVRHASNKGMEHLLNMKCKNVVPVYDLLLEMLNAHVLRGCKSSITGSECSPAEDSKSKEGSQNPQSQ

Aromatase = target: T3, Aromatase (Homo sapiens, UniProt P11511); experiment: Inhibition of human recombinant aromatase using 7-methoxy-trifluoromethylcoumarin as substrate assessed as formation of fluorescent metabolite after 30 mins by fluorescence assay; conditions: for inhibition (INH): human, 0.5 h
T3 sequence (P11511 whole entry): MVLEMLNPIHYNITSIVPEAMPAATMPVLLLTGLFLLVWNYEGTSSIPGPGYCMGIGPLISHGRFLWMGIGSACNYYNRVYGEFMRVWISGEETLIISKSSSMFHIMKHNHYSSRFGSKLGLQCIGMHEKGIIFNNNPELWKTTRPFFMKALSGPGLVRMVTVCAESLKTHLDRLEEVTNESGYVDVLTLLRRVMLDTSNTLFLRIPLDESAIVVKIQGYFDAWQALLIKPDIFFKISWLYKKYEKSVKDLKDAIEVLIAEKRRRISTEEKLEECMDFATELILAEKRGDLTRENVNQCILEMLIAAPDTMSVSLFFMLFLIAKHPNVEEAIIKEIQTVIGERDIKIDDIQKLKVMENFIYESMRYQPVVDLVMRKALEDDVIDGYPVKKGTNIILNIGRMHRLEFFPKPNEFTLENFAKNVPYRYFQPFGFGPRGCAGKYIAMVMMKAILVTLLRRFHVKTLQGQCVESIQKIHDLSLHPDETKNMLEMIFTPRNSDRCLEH
Method in brief: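 Recombinant human CYP19 with MFC substrate, converted to fluorescent HFC, in 0.1 M potassium phosphate pH 7.4. NADPH-regenerating mix (NADP⁺, MgCl₂, glucose-6-phosphate, G6PDH); compound prewarmed 10 min at 37 °C, then 30 min reaction stopped with Tris base in acetonitrile. Activity as % of vehicle control; IC50 from one-site competition fit; Ki from Lineweaver–Burk data by nonlinear regression.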

Estrogen receptor beta [3] = target: T2, Estrogen receptor beta; experiment: Displacement of fluorescein-labeled ES2 from human recombinant ERbeta receptor after 2 hrs by fluorescence polarization assay
Method in brief: (§2)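 Fluorescence polarization competition. Compound in methanol or DMSO mixed with ES2 screening buffer (100 mM potassium phosphate, 100 μg/mL BGG, 0.02% NaN₃). Preformed complex added to final 9 nM ES2 with 30 nM ER-α or 20 nM ER-β. Polarization expressed as % of vehicle control; EC50 from one-site competition fit.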

Estrogen receptor = target: T4, Estrogen receptor (Homo sapiens, UniProt P03372); experiment: Displacement of fluorescein-labeled ES2 from human recombinant ERalpha receptor after 2 hrs by fluorescence polarization assay; method in brief: as §2
T4 sequence (P03372 whole entry): T1 sequence (whole entry)

[4] = target: T1, Estrogen receptor (Homo sapiens); experiment: Antiestrogenic effect at estrogen receptor in human MCF7 cells assessed as inhibition of E2-induced progesterone receptor mRNA expression at 1000 nM after 24 hrs by real time quantitative PCR; type: cell-based; design: scale not given: the % may be the effect or the level left
Method in brief: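 MCF-7 cells (10⁵/well) grown in MEM + 10% FBS at 37 °C, 5% CO₂, then preconditioned 72 h in charcoal-stripped FBS. Treated 24 h with 1 μM compound or vehicle (0.1% methanol) plus 10 nM E2 in MEM/10% charcoal-stripped FBS. PGR mRNA extracted after genomic DNA removal and quantified by qPCR (40 cycles, Ct). Reported as % of E2-alone expression (100%); 1 μM endoxifen as positive control.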

Cytochrome P450 2D6 = Cytochrome P450 2D6 (Homo sapiens, UniProt P10635); experiment: Inhibition of human recombinant CYP2D6 after 30 mins by fluorescence assay; type: ADME
Chain of Cytochrome P450 2D6 (P10635 whole entry): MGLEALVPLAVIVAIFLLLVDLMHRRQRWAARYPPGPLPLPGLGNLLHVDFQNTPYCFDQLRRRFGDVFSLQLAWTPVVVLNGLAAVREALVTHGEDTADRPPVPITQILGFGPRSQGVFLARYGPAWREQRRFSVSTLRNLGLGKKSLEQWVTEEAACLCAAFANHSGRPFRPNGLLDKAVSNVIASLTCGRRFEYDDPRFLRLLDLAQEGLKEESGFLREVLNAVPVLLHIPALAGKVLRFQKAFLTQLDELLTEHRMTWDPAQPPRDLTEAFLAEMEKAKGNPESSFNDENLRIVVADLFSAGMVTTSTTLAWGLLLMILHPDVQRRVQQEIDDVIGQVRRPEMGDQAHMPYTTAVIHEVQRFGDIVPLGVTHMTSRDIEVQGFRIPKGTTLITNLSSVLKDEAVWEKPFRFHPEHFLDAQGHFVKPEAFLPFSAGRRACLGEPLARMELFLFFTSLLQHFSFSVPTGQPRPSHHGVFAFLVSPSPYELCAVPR

Cytochrome P450 3A5 = Cytochrome P450 3A5 (Homo sapiens, UniProt P20815); experiment: Inhibition of human recombinant CYP3A5 assessed as metabolism of 7-benzyloxy-4-trifluoromethylcoumarin to HFC after 30 mins by fluorescence assay; type: ADME
Chain of Cytochrome P450 3A5 (P20815 whole entry): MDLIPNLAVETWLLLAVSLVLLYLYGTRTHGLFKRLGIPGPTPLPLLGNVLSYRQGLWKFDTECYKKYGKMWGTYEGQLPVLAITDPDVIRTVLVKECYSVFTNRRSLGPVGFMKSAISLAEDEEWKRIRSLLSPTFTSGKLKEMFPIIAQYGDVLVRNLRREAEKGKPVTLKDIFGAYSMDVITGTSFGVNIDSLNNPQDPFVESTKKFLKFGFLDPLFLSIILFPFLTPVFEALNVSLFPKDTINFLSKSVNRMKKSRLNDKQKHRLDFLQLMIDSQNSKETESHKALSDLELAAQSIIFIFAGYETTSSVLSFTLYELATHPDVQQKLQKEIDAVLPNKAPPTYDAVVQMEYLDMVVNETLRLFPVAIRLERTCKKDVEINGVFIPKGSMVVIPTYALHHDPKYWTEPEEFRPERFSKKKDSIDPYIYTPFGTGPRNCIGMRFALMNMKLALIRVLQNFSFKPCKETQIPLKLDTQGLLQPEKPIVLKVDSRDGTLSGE

Cytochrome P450 2A6 = target: T5, Cytochrome P450 2A6 (Homo sapiens, UniProt P11509); experiment: Inhibition of human recombinant CYP2A6 assessed as metabolism of coumarin to 7-hydroxycoumarin after 30 mins by fluorescence assay; type: ADME
T5 sequence (P11509 whole entry): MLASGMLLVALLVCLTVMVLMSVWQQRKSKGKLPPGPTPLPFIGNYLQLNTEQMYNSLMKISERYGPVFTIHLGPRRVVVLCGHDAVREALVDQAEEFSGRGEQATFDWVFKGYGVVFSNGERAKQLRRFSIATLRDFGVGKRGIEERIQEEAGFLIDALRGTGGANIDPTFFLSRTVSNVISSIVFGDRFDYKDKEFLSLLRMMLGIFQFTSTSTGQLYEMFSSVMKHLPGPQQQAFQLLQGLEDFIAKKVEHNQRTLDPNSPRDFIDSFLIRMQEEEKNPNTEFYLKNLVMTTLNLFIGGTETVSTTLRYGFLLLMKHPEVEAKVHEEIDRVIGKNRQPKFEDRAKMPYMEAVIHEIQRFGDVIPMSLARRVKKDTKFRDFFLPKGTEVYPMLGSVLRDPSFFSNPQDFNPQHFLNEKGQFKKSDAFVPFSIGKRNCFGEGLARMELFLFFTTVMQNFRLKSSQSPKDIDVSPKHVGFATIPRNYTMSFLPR

Cytochrome P450 3A4 = Cytochrome P450 3A4 (Homo sapiens, UniProt P08684); experiment: Inhibition of human recombinant CYP3A4 assessed as metabolism of 7-benzyloxy-4-trifluoromethylcoumarin to HFC after 30 mins by fluorescence assay; type: ADME
Chain of Cytochrome P450 3A4 (P08684 whole entry): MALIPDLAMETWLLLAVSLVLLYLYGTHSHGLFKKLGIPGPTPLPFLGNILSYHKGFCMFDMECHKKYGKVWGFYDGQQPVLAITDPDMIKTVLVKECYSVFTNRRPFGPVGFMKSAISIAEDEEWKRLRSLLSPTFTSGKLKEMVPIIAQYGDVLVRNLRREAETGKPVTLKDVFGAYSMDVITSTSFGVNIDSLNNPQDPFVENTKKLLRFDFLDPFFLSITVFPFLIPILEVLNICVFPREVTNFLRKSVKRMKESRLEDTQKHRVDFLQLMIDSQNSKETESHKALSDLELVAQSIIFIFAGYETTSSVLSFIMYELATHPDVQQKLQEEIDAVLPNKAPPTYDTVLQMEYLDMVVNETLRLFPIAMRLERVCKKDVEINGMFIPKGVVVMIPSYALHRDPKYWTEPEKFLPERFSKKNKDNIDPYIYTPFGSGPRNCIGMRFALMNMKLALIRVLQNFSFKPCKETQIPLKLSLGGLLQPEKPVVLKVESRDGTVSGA

Cytochrome P450 1A2 = target: T6, Cytochrome P450 1A2 (Homo sapiens, UniProt P05177); experiment: Inhibition of human recombinant CYP1A2 assessed as metabolism of 3-cyano-7-ethoxycoumarin after 30 mins by fluorescence assay; type: ADME
T6 sequence (P05177 whole entry): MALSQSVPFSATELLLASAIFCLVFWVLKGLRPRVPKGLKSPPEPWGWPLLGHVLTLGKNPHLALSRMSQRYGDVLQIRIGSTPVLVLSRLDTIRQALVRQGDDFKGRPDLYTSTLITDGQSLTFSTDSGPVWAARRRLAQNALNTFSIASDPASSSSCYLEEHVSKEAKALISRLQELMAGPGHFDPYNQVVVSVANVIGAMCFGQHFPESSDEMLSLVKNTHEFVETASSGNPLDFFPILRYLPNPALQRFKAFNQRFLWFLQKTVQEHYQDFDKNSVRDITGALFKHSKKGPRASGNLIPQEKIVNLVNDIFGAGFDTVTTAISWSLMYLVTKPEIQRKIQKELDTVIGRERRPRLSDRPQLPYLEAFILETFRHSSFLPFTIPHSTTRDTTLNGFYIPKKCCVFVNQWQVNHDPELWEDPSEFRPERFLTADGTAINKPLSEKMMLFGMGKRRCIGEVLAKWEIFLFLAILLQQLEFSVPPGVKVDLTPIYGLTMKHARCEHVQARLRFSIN

| Activity [1] [%] | Activity (Estrogen receptor beta [2]) [%] | IC50 (Aromatase) [nM] | EC50 (Estrogen receptor beta [3]) [nM] | EC50 (Estrogen receptor) [nM] | Activity [4] [%] | SMILES | further results |
| --- | --- | --- | --- | --- | --- | --- | --- |
| 0 | 0 | 913 |  |  |  | CC/C(=C(/c1ccccc1)c1ccc(OCCN)cc1)c1ccccc1 (mixture of isomers) |  |
|  |  | 143 | 52 | 265 |  | NCCOc1ccc(/C(=C(\CCCl)c2ccccc2)c2ccc(O)cc2)cc1 (mixture of isomers) |  |
| 59 | 74 | 16.9 |  |  |  | NCCOc1ccc(/C(=C(\Cn2ccnc2)c2ccccc2)c2ccc(O)cc2)cc1 (mixture of isomers) |  |
|  |  | 174 | 519 | 290 | 47 | NCCOc1ccc(/C(=C(\Cn2cncn2)c2ccccc2)c2ccc(O)cc2)cc1 (mixture of isomers) |  |
|  |  | 7340 | 13.3 | 27.1 | 16 | CC/C(=C(/c1ccc(O)cc1)c1ccc(CCCN)cc1)c1ccccc1 (mixture of isomers) |  |
|  |  | 1240 | 21.3 | 21.3 | 33 | CC/C(=C(/c1ccc(O)cc1)c1ccc(OCCCN)cc1)c1ccccc1 (mixture of isomers) |  |
|  |  | 1020 | 49.2 | 87.8 | 42 | CC/C(=C(/c1ccc(O)cc1)c1ccc(OCCN)cc1)c1ccc(F)cc1 (mixture of isomers) |  |
| 55 | 57 | 3680 |  |  |  | CC/C(=C(/c1ccc(O)cc1)c1ccc(OCC(=O)O)cc1)c1ccccc1 (mixture of isomers) |  |
| 54 | 68 | 328 |  |  |  | CC(C)/C(=C(/c1ccc(O)cc1)c1ccc(OCCN)cc1)c1ccccc1 (mixture of isomers) |  |
|  |  | 261 | 36.5 | 384 |  | CCC/C(=C(/c1ccc(O)cc1)c1ccc(OCCN)cc1)c1ccccc1 (mixture of isomers) |  |
| 60 | 60 |  |  |  |  | CC/C(=C(/c1ccc(O)cc1)c1ccc(OCCBr)cc1)c1ccccc1 (mixture of isomers) | inhibition (INH) (Aromatase): 20% |
|  |  | 1930 | 478 | 653 |  | NCCOc1ccc(C(=C(c2ccccc2)c2ccccc2)c2ccc(O)cc2)cc1 |  |
|  |  | 491 | 293 | 1920 | 6 | CC/C(=C(/c1ccc(O)cc1)c1ccc(CCCN)cc1)c1ccc(O)cc1 (mixture of isomers) |  |
|  |  | 48.1 | 49.9 | 144 |  | CC/C(=C(/c1ccc(N)cc1)c1ccc(OCCN)cc1)c1ccc(O)cc1 (mixture of isomers) |  |
| 48 | 64 | 48.9 |  |  |  | N#CC/C(=C(/c1ccc(O)cc1)c1ccc(OCCN)cc1)c1ccccc1 (mixture of isomers) |  |
| 62 | 56 | 30500 |  |  |  | CC/C(=C(/c1ccc(O)cc1)c1ccc(OCCO)cc1)c1ccccc1 (mixture of isomers) |  |
|  |  | 493 | 1350 | 3180 |  | NCCOc1ccc(/C(=C2\CCc3ccccc32)c2ccc(O)cc2)cc1 (mixture of isomers) |  |
| 62 | 40 |  |  |  |  | CC/C(=C(/c1ccc(O)cc1)c1ccc(OCCCl)cc1)c1ccccc1 (mixture of isomers) | inhibition (INH) (Aromatase): 27% |
|  |  | 337 | 27.8 | 675 |  | C/C(=C(/c1ccc(O)cc1)c1ccc(OCCN)cc1)c1ccccc1 (mixture of isomers) |  |
|  |  | 699 | 57.5 | 176 | 44 | NCCOc1ccc(/C(=C(\Cn2cnnc2)c2ccccc2)c2ccc(O)cc2)cc1 |  |
|  |  | 6290 | 19.5 | 1050 |  | NCCOc1ccc(/C(=C/c2ccccc2)c2ccc(O)cc2)cc1 (mixture of isomers) |  |
|  |  | 1320 | 202 | 277 |  | CCC(CC)=C(c1ccc(O)cc1)c1ccc(OCCN)cc1 |  |
|  |  | 53.1 | 182 | 274 |  | CC/C(=C(/c1ccc(N)cc1)c1ccc(OCCN)cc1)c1ccccc1 (mixture of isomers) |  |
|  |  | 715 | 47.7 | 56.5 | 47 | NCCOc1ccc(/C(=C(/Cn2cnnc2)c2ccccc2)c2ccc(O)cc2)cc1 |  |

| SMILES | Activity [1] [%] | Activity (Estrogen receptor beta [2]) [%] | IC50 (Aromatase) [nM] | EC50 (Estrogen receptor beta [3]) [nM] | EC50 (Estrogen receptor) [nM] | Activity [4] [%] | further results |
| --- | --- | --- | --- | --- | --- | --- | --- |
| CC/C(=C(/c1ccc(O)cc1)c1ccc(OCCN)cc1)c1ccccc1 (mixture of isomers) |  |  |  |  |  | 32 | Ki (Cytochrome P450 2D6): Not Active; inhibition (INH) (Cytochrome P450 2D6; human, recombinant enzyme, 0.5 h): Not Active; IC50 (Cytochrome P450 3A5): 723 nM; Ki (Cytochrome P450 3A5): 829 nM; IC50 (Cytochrome P450 2A6): 6370 nM; Ki (Cytochrome P450 2A6): 2180 nM; IC50 (Cytochrome P450 3A4): 285 nM; Ki (Cytochrome P450 3A4): 375 nM; IC50 (Cytochrome P450 1A2): 207 nM |
